# Most compounds without a hit are left out; they make up all but 2.3% or so of the library.
# TRPC4 PAM: TRPC4 (mouse) allosteric potentiation. Q9QUQ5. actives 0.42% (n = 310,000). B-score at 10 µM. HEK293 TRPC4beta/mu-opioid, DAMGO EC20, Fluo-4 Ca2+ flux; active compounds read high;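 active means B-score of calcium response area above 5 SD of library B-scores, with initial fluorescence ratio within 5 SD of library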;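 further: B-score of integrated fluorescence ratio over time as area under calcium response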
# Target sequence (Q9QUQ5 whole entry, looked up): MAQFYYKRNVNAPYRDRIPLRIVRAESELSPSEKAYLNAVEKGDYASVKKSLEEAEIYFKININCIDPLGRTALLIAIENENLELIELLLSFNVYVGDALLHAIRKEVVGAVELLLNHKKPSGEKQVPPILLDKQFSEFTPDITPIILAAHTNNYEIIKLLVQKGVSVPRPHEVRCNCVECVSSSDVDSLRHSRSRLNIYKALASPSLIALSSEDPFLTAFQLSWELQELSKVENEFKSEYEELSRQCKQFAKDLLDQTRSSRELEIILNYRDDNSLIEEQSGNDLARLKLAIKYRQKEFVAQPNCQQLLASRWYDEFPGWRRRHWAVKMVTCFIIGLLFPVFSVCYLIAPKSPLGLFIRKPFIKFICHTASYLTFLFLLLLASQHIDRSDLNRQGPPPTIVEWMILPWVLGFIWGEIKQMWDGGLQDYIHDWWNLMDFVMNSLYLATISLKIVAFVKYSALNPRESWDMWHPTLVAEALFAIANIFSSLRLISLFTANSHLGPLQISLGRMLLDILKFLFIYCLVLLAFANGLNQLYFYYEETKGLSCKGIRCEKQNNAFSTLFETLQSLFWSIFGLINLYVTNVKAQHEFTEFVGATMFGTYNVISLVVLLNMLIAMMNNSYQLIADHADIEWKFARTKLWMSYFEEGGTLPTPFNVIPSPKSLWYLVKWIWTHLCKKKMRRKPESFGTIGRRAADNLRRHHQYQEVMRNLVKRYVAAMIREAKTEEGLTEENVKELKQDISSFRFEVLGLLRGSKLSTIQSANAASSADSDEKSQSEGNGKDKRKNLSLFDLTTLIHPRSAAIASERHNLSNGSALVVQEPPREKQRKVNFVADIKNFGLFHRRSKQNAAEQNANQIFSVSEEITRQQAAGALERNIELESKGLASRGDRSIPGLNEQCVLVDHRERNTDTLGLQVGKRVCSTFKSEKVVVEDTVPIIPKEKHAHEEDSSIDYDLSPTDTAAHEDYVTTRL
# TRPC4 agonist: activators of mouse TRPC4 channel | B-score at 10 µM | HEK293 TRPC4beta/mu-opioid, Fluo4 calcium fluorescence; active compounds read high | actives 0.49% (n = 310,000) | Q9QUQ5 | AID 2237;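 active means B-score above 5 SD of library B-scores, and initial fluorescence ratio not above library mean plus 5 SD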;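 further: positive B-score marks a calcium rise read as TRPC4 activation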
#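 Assay system – TRPC4beta and mu-opioid receptor HEK293 stable cells · Measured by – Fluo4 fluorescence, kinetic · Schedule – dye loading 45 min room temperature, 110 s kinetic read · Read-out – B-scored integrated calcium fluorescence ratio · Controls – buffer and maximal DAMGO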
# TRPC6 inhibitor: blocks the mouse TRPC6 cation channel. HEK293-TRPC6, membrane potential dye, ACh-evoked depolarization; active compounds read low. B-score at 10 µM. actives 1.1% (n = 310,000). AID 2553;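 active means B-score under library mean minus 3 SD, initial fluorescence not abnormally high, positive integrated signal ratio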;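 further: B-score derived from integrated fluorescence ratio over the kinetic read; more negative B-score means stronger inhibition of depolarization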
# TRPC6 activator: mouse TRPC6 channel activation; Q61143; HEK293-TRPC6 membrane potential dye fluorescence; active compounds read high; B-score at 10 µM; actives 0.13% (n = 310,000);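 active means B-score of the integrated fluorescence ratio above library mean plus 3 SD, and starting fluorescence ratio within library mean plus 5 SD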;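 further: higher score means more depolarization so channel activation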
# TRPC4 inh: blocks the mouse TRPC4 cation channel | actives 0.39% (n = 300,000) | AID 2247 | B-score at 10 µM | HEK293 TRPC4beta/mu-opioid, DAMGO-evoked Fluo4 calcium flux; active compounds read low;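 active means B-score over 3 SD under the library average, no early fluorescence shift, positive overall ratio signal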
#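 System: stable TRPC4beta/mu-opioid receptor HEK293 cells; Dosing: single-point compound dosing; Measured by: Fluo4 Ca2+ flux fluorescence; Read-out basis: per-well B score of integrated baseline-normalized Fluo4 ratio.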
# TRPC4 spec 2: second check of whether TRPC6 inhibitors also affect mouse TRPC4. actives 42% (n = 920). shares compounds with TRPC6 inhibitor. AID 2776. HEK293 TRPC4/MOR, membrane potential dye fluorescence; channel activated by saturating DAMGO dose. inhibition, % at 10 µM;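 active means compounds whose fluorescence signal differed from control wells by over 3 SD, either direction, in both duplicate plates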
# TRPC4 spec: tests whether TRPC6 inhibitors also affect mouse TRPC4 | AID 2777 | shares compounds with TRPC6 inhibitor | actives 61% (n = 920) | activity change, negative = inhibition, % at 10 µM | HEK293 TRPC4/mu-opioid, membrane potential fluorescence;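 active means rise or fall in signal beyond 3 SD of buffer-only wells in both replicate plates, either sign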;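 further: integrated kinetic ratio of fluorescence range over baseline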
# HEK293 MPD ctr 2-1: parental HEK293 nonspecific activity of TRPC6 inhibitors, second screen; shares compounds with TRPC6 inhibitor; parental HEK293 membrane potential dye fluorescence; maximal acetylcholine challenge after compound addition; signal change vs control, % at 10 µM; actives 31% (n = 920); AID 2779;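 active means membrane potential signal moving either way by over 3 SD of the maximum-effect control, in both duplicate plates, meaning non-specific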
# HEK293 MPD ctr-1: checks TRPC6 inhibitor effects in parental HEK293 cells; shares compounds with TRPC6 inhibitor; parental HEK293 membrane potential dye fluorescence; membrane potential signal change, % at 10 µM; actives 60% (n = 920); AID 2780;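 active means membrane potential signal shifting up or down by more than 3 SD of buffer-only wells, on both duplicate plates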
# HEK293 MPD ctr-2: parental HEK293 nonspecific activity of TRPC6 modulators; shares compounds with TRPC6 inhibitor; membrane potential dye fluorescence; membrane potential signal change, % at 10 µM; actives 51% (n = 2,400);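 active means membrane potential signal moves up or down beyond 5 SD from buffer-only wells, on both duplicate plates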
# HEK293 MPD ctr 2-2: second counter-screen for TRPC6 modulators: effect in parental HEK293 cells | inhibition, % at 10 µM | actives 14% (n = 2,400) | shares compounds with TRPC6 inhibitor | membrane potential dye fluorescence; after compound, maximal acetylcholine stimulation;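 active means membrane potential signal drops by more than 5 SD from the mean control signal, in both duplicate plates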;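 further: plate controls were acetylcholine ECmax control wells for no effect and buffer only wells for full effect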
# TRPC4/MOR mod: selectivity of TRPC6 modulators against mouse TRPC4 | percent change from control (negative = decrease, positive = increase), % at 10 µM | AID 488927 | actives 69% (n = 2,400) | shares compounds with TRPC6 inhibitor | HEK293 TRPC4/mu-opioid, membrane potential fluorescence;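 active means membrane potential signal moved up or down beyond 5 SD of buffer control wells, in both duplicate plates, actives on both sides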;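 further: plate controls were assay buffer wells for no effect and DAMGO maximal-effect wells for full effect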
# TRPC4 ctr inh 2: mouse TRPC4 off-target activity of TRPC6 modulators, second screen | shares compounds with TRPC6 inhibitor | HEK293 TRPC4/mu-opioid, membrane potential dye fluorescence; stimulated with maximal-effect DAMGO | inhibition, % at 10 µM | actives 55% (n = 2,400);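 active means drop in membrane potential signal beyond 5 SD of the control wells in both duplicate plates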;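 further: TRPC4 counter screen for TRPC6 hits run under conditions tuned for TRPC6 not TRPC4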
# TRPC6 block conf: confirmation of mouse TRPC6 inhibitors | shares compounds with TRPC6 inhibitor | actives 43% (n = 3,300) | AID 488960 | HEK293-TRPC6, membrane potential dye, ACh-evoked depolarization | inhibition, % at 10 µM;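 active means fluorescence ratio falls more than 5 SD below the full-stimulation control mean, in both duplicate runs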;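 further: integrated fluorescence ratio of peak minus minimum over baseline after agonist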
# TRPC6 act conf: mouse TRPC6 activator confirmation | shares compounds with TRPC6 inhibitor | HEK293-TRPC6 membrane potential dye fluorescence, FDSS | activation, % at 10 µM | actives 11% (n = 2,800) | AID 488961;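 active means ratio signal rise beyond 5 SD above unstimulated control wells' mean, seen in both duplicate runs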;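 further: plate controls were buffer EC0 wells for no effect and acetylcholine ECmax response for full effect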
# An asterisk follows results filed as active; i = inactive; . = not tested or not shown; + = active, no number.
SMILES,TRPC4 PAM,TRPC4 agonist,TRPC6 inhibitor,TRPC6 activator,TRPC4 inh,HEK293 MPD ctr-2,HEK293 MPD ctr 2-2,TRPC4/MOR mod,TRPC4 ctr inh 2,TRPC6 block conf,TRPC6 act conf,others
CN1CCN(c2ccccc2NC(=O)COc2ccc(Br)cc2)CC1,i,i,-5.1*,i,i,i,i,18%*,i,i,i,
COc1ccc(CCNCC(O)COc2cccc(Br)c2)cc1 (centres undefined),i,i,-5.5*,i,i,186%*,i,30%*,50%*,i,.,
CCCOc1ccccc1C(=O)Nc1ccc(S(=O)(=O)N2CCN(C)CC2)cc1,i,i,i,i,i,.,.,.,.,.,.,
O=C(Nc1cccc(S(=O)(=O)N2CCCCC2)c1)c1c2c(nc3ccccc13)CCN(Cc1ccccc1)C2,i,i,-5.3*,i,i,i,i,i,i,i,i,
CCN(CC)CCCOC(=O)C(c1ccccc1)c1ccccc1,i,i,-7.2*,i,i,.,.,.,.,61%*,.,TRPC4 spec 2=i;TRPC4 spec=9.6%*;HEK293 MPD ctr 2-1=i;HEK293 MPD ctr-1=12%*
COc1ccc(C(=O)c2coc3ccc(O)c(CN(C)C)c23)cc1,i,i,-5.3*,i,i,i,i,9.0%*,56%*,i,i,
Cn1cccc1CNC1CCCCC1,i,i,i,i,i,.,.,.,.,.,.,
Cc1ccc(N2CC(O)(c3cccs3)[N+]3=C2CCCC3)cc1 (centres undefined),i,i,-5.2*,i,i,104%*,i,16%*,38%*,i,.,
O=C1C=C(N2CCOCC2)c2ccccc2C1=O,i,i,i,i,i,.,.,.,.,.,.,
COc1ccc(-c2cn[nH]c2-c2ccc(OC)cc2O)cc1,i,i,-5.2*,i,i,i,i,-14%*,48%*,i,i,
CC(=O)Nc1cccn(Cc2c(Cl)cccc2Cl)c1=O,i,i,i,i,i,.,.,.,.,.,.,
COC(=O)c1c(N)n(CCCN2CCOCC2)c2nc3ccccc3nc12,i,i,-5.1*,i,i,-72%*,i,-16%*,i,i,i,
Clc1ccc2c(N3CCOCC3)ccnc2c1,i,i,i,i,i,.,.,.,.,.,.,
CC(=O)Nc1ccc(NS(=O)(=O)c2ccccc2)cc1,i,i,i,i,i,.,.,.,.,.,.,
CC1CCCCN1S(=O)(=O)c1csc(C(N)=O)c1 (centres undefined),i,i,i,i,i,.,.,.,.,.,.,
CCOC(=O)N1CCN(Cc2nc(-c3ccc(Cl)cc3)no2)CC1,i,i,-8.9*,i,i,.,.,.,.,i,.,TRPC4 spec 2=i;TRPC4 spec=i;HEK293 MPD ctr 2-1=i;HEK293 MPD ctr-1=i
CCC(NC(=S)NCc1ccc(F)cc1)c1ccccc1 (centres undefined),i,i,i,i,i,.,.,.,.,.,.,
Cc1ccc(S(=O)(=O)N(CC(=O)N2CCOCC2)c2ccc(C(C)C)cc2)cc1,i,i,i,i,i,.,.,.,.,.,.,
CC(C)CN=c1cc(-c2ccccc2)oc2ccc(Cl)cc12,i,i,-7.4*,i,i,.,.,.,.,i,i,TRPC4 spec 2=76%*;TRPC4 spec=-14%*;HEK293 MPD ctr 2-1=i;HEK293 MPD ctr-1=-268%*
CCOC(=O)N1CCc2c(sc(NC(=O)CN3CCOCC3)c2C(=O)Nc2ccccc2)C1,i,i,i,i,i,.,.,.,.,.,.,
Cc1ccc(-c2nnc(SCC(=O)NNC(=O)COc3cccc(C)c3)n2C)cc1,i,i,i,i,i,.,.,.,.,.,.,
CCOc1ccsc1C(=O)O,i,i,i,i,i,.,.,.,.,.,.,
COc1cc2c(cc1NC(=O)Nc1ccc(C)cc1)oc1ccccc12,i,i,i,i,i,.,.,.,.,.,.,
COc1ccc(S(=O)(=O)N2CCN(CCc3ccccc3)CC2)cc1,i,i,i,i,i,.,.,.,.,.,.,
Cc1ccc(N2C(=O)CSC2c2c(F)cccc2Cl)cc1 (centres undefined),i,i,-12*,i,i,.,.,.,.,84%*,i,TRPC4 spec 2=i;TRPC4 spec=i;HEK293 MPD ctr 2-1=-26%*;HEK293 MPD ctr-1=i
CCn1cc(C(=O)OCc2ccccc2)c(=O)c2ccc(C)nc21,i,i,-6*,i,i,-308%*,i,-50%*,48%*,i,i,
CCOc1ccc(N(C)S(=O)(=O)c2ccc3[nH]cc(C(=O)NCC(OC)OC)c(=O)c3c2)cc1,i,i,-5.5*,i,i,i,i,i,i,i,i,

# Source: PubChem BioAssay (Johns Hopkins Ion Channel Center)
